Series [1] is described as follows: Toxicity in […] assessed as induction of apoptotic cell death at 1 to 10 uM measured after 1 hr by TUNEL assay. Type of series: cell-based. The conditions noted are these: ins1, 10 µM; dose 1-10 µM. In outline:
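INS-1 cells (RPMI, 10% FCS, 10 mM HEPES, 1 mM pyruvate, 37 °C, 5% CO2) were grown to ~70% confluency. They were pretreated 1 h with 1 or 10 μM (final DMSO 0.10%), then given vehicle or IL-1β 20 ng/mL + IFNγ 200 ng/mL for 16 h. Cells were cytospun, PFA-fixed, permeabilised, TUNEL-stained and DAPI-counterstained. Result was % TUNEL-positive nuclei from ≥3 fields per slide, 3–5 independent experiments, mean ± SEM.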

In series [2] the test system is A549. The series can be described thus: Induction of apoptosis in human A549 cells assessed as increase in activated caspase-3 at 50 uM measured after 72 hrs by DAPI and immunostaining based assay. Type of series: functional, cell-based. The procedure, abridged: (§1)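 A549 cells (DMEM, 4.5 g/L glucose, 10% heat-inactivated FBS) were grown on poly-L-lysine-coated coverslips and exposed to 50 μM or DMSO vehicle for 72 h. They were fixed in 4% PFA and blocked with 5% FBS/0.1% Triton X-100. Staining was rabbit anti-phospho-histone H3 or anti-cleaved caspase-3 overnight at 4 °C, then Alexa488 secondary and DAPI. Read-out was % positive nuclei over DAPI, n = 8 fields.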

Series [3] has as its system A549. The series can be described thus: Cell cycle arrest in human A549 cells assessed as reduction in histone H3 phosphorylation at 50 uM measured after 72 hrs by DAPI and immunostaining based assay. It is filed as functional. The procedure, abridged: as §1
Series [4] in a line: (§2) Protection against IL1beta/IFNgamma-induced cell death in […] cells assessed as reduction in cell death at 1 uM preincubated for 1 hr followed by IL1beta/IFNgamma addition and measured after 16 hrs by TUNEL assay relative to control. Set-up: scale not given: the % may be the effect or the level left. It is filed as functional. The conditions noted are these: time 17 hrs. The procedure, abridged: (§3)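 INS-1 insulinoma cells grown in RPMI (10% fetal calf serum, 2 mM glutamine, 10 mM HEPES, 1 mM pyruvate) at 37 °C, 5% CO2 to ~70% confluency. Pretreated 1 h with the hydroxy fatty acid in DMSO (final 0.10%), then IL-1β 20 ng/mL + IFNγ 200 ng/mL for 16 h. Cells were cytospun, PFA-fixed and permeabilised, then TUNEL/DAPI stained. Apoptotic cells counted as % of total, ≥3 fields per slide, 3–5 independent experiments.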

A short description of series [5]: (§4) Protection against IL1beta/IFNgamma-induced cell death in […] cells assessed as reduction in cell death at 10 uM preincubated for 1 hr followed by IL1beta/IFNgamma addition and measured after 16 hrs by TUNEL assay relative to control. Type of series: functional. Further details: scale not given: the % may be the effect or the level left. The conditions noted are these: time 17 hrs. In outline:
as §3

The subject of another series is U-87 MG. The series can be described thus: Antiproliferative activity against human U-87 MG cells assessed as reduction in cell growth after 72 hrs by MTT assay. It is filed as functional, cell-based. The conditions noted are these: U-87MG ATCC. The procedure, abridged: (§5)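 Cells were switched after 24 h to medium containing compound, diluted from a 10 mM DMSO stock to a final 0.5% DMSO, with vehicle controls. Exposure was 72 h, then MTT (0.25 mg/mL final) for 3 h. Formazan was dissolved in DMSO and read at 570 nm minus 690 nm background. Triplicate wells were normalised to DMSO as 100%. IC50 came from dose-response curves over at least six experiments.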

Series [6] concerns SF-268. The experiment in a line: Antiproliferative activity against human SF-268 cells assessed as reduction in cell growth after 72 hrs by MTT assay. Type of series: functional, cell-based. The conditions noted are these: SF-268, 72 h. In outline:
as §5

Series [7] has as its system Caco-2. The series can be described thus: Antiproliferative activity against human Caco2 cells assessed as reduction in cell growth after 72 hrs by MTT assay. It is filed as functional, cell-based. The conditions noted are these: Caco-2, 72 h. The procedure, abridged:
as §5

Series [8] deals with A549. The experiment in a line: Antiproliferative activity against human A549 cells assessed as reduction in cell growth after 72 hrs by MTT assay. It is filed as functional, cell-based. The conditions noted are these: A549, 72 h. In outline:
as §5
(In general: Formazan colour is commonly taken as a measure of viable cells.)

Series [9] relates to INS1. The description is as §2. Type of series: functional. The conditions noted are these: Rattus norvegicus, time 17.0 hrs. The procedure, abridged: as §3
Series [10] relates to INS1. The description is as §4. It is filed as functional. The conditions noted are these: Rattus norvegicus, time 17.0 hrs. In outline: as §3
Series [11] concerns the target Signal transducer and activator of transcription 3 (Homo sapiens) (UniProt P40763). The experiment in a line: Down regulation of STAT3 phosphorylation in human A549 cells at 50 uM by Western blot analysis. Type of series: cell-based. In outline: (§6)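 Treated and untreated A549 cells were lysed in RIPA and spun at 17,000g for 15 min at 4 °C. 35 μg protein was run on SDS-PAGE and transferred to nitrocellulose, then blocked with 5% BSA in TBS-0.1% Tween 20. Probes were anti-phospho-STAT3 (1:1000), anti-STAT3 (1:1000) and anti-β-actin (1:20,000) overnight at 4 °C, then secondary for 1.30 h. Relative protein expression was quantified.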

Series [12] concerns A549. The series can be described thus: Reduction in total STAT3 expression in human A549 cells at 50 uM by Western blot analysis. It is filed as functional, cell-based. In outline:
as §6

Series [13] has as its system A549. The series can be described thus: Reduction in STAT3 mRNA level in human A549 cells at 50 uM by RT-qPCR analysis. Type of series: functional, cell-based. In outline:
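STAT3 mRNA in DMSO- versus compound-treated A549 cells was measured by quantitative real-time RT-PCR, normalised to β-actin mRNA.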

Series [14] has as its system SF-268. The series can be described thus: Antiproliferative activity against human SF-268 cells assessed as reduction in cell growth at 10 to 100 uM after 72 hrs by MTT assay. The conditions noted are these: dose 10-100 µM. Type of series: functional, cell-based. The procedure, abridged: as §5
In series [15] the test system is Caco-2. The experiment in a line: Antiproliferative activity against human Caco2 cells assessed as reduction in cell growth at 10 to 100 uM after 72 hrs by MTT assay. The conditions noted are these: dose 10-100 µM. It is filed as functional, cell-based. The procedure, abridged: as §5
For series [16], the system named is A549. The experiment in a line: Antiproliferative activity against human A549 cells assessed as reduction in cell growth at 10 to 100 uM after 72 hrs by MTT assay. It is filed as functional, cell-based. The conditions noted are these: dose 10-100 µM. The procedure, abridged:
as §5

As usually defined, the IC50 is the point on the concentration scale where inhibition reaches its midpoint.

Activity calls are given as the source filed them. No cut-off for these calls is given here.

Chain of Signal transducer and activator of transcription 3 (Homo sapiens) (P40763 whole entry): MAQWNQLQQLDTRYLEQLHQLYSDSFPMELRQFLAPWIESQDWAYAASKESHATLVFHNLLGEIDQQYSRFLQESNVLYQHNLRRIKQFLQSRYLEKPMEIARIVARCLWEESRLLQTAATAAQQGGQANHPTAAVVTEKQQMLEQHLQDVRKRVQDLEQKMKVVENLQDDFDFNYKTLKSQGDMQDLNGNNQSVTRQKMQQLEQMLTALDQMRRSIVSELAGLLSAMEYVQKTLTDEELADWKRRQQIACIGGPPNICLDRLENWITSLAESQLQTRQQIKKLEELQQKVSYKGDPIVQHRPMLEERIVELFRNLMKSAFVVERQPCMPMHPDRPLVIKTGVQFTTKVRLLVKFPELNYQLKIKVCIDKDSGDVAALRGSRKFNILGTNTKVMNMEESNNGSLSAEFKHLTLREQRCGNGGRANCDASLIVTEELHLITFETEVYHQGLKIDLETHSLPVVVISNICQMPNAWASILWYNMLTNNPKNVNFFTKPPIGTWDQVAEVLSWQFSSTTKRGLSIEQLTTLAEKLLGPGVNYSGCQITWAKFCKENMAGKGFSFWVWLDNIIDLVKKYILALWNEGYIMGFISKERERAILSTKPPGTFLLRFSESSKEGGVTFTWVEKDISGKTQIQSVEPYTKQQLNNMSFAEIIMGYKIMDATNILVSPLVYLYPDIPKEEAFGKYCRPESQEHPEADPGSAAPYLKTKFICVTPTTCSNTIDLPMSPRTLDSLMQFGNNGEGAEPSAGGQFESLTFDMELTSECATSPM

In the case of `CCCCCCCCC[C@@H](O)CCCCCCCC(=O)O`, the values for the Activity entry in [1], in series [4] and in series [5] were “Non-Toxic”, 40% and 73%, respectively. Also, the outcome in the series on A549 [2] was inactive. The result in the series on A549 [3] was Active.

As to `CCCCCCCCCCC[C@H](O)CCCCCC(=O)O`, the outcome with U-87 MG, in the series on INS1 [9] and in the series with INS1 [10] was inactive. Besides, the IC50 with SF-268 [6] was 47 µM; with Caco-2 [7], 50 µM; in the series with A549 [8], 50 µM. For the same compound, the Activity entry in series [1] was “Non-Toxic”.

For the compound `CCCCCCCCCCC[C@@H](O)CCCCCC(=O)O`, the result in the series with U-87 MG, in the series on A549 [2] and in the series on INS1 [9] was inactive. Moreover, the IC50 turned out to be 27 µM with SF-268 [6], 37 µM in the series with Caco-2 [7] and 38 µM in the series on A549 [8]. Also, the Activity entry in [1] is listed as “Non-Toxic”; in series [5] it was 95%. In addition, the outcome (in [11]; in the series with A549 [12]; in the series with A549 [13]; in the series with A549 [3]) was Active.

As to `CCCCCCCCC[C@H](O)CCCCCC(=O)O`, the result in the series on U-87 MG was inactive. Further, the IC50 in the series with Caco-2 [7] was found to be 50 µM; with A549 [8], 55 µM.

For the compound `CCCCCCCCCCCCCCCC(=O)OC(CCCCCCCCC)CCCCCCCC(=O)O` (centres undefined), the outcome in the series on SF-268 [14], in the series with Caco-2 [15] and in the series on A549 [16] was inactive.

On to `CCCCCCCCC[C@@H](O)CCCCCC(=O)O`, for which, in the series with U-87 MG, the result was inactive. Besides, the results for the concentration for half-maximal inhibition (IC50) with Caco-2 [7] and in the series with A549 [8] were 42 µM and 49 µM, respectively.

Consider `CCCCCCCCCCCCCCCCCC(=O)O`, for which the result in the series on SF-268 [14], with Caco-2 [15] and in the series on A549 [16] was inactive.

On to `CCCCCCCC/C=C\CCCCCCCC(=O)OC(CCCCCCCCC)CCCCCCCC(=O)O` (centres undefined), for which the result in the series with SF-268 [14], in the series with Caco-2 [15] and in the series on A549 [16] was inactive.

Consider `CCCCCCCCCCCCCCCC(=O)OC(CCCCCCCCCCC)CCCCCC(=O)O` (centres undefined), for which the result with SF-268 [14], in the series on Caco-2 [15], in the series with A549 [16] and in the series with INS1 [10] was inactive.

As for `CCCCCCCCC[C@H](O)CCCCCCCC(=O)O`, the Activity result in [1] is on record as “Non-Toxic”; in series [4] it was 40%; in series [5] it was 68%.

As to `CCCCCCCCCCCCCCCC(=O)O`, the outcome in the series on SF-268 [14], in the series on Caco-2 [15] and with A549 [16] was inactive.

(Values after ChEMBL document CHEMBL4673261, “Saturated Hydroxy Fatty Acids Exhibit a Cell Growth Inhibitory Activity and Suppress the Cytokine-Induced β-Cell Apoptosis” (J Med Chem, 2020).)
